# Measurements from different studies.
# Protocols differ between the studies behind these lines.
Compound,tested on,assay,test system,setting,quantity,value
CO[C@H]1/C=C/O[C@@]2(C)Oc3c(C)c(O)c4c(O)c(c(/C=N/N5CCN(C)CC5)c(O)c4c3C2=O)NC(=O)/C(C)=C\C=C\[C@H](C)[C@H](O)[C@@H](C)[C@@H](O)[C@@H](C)[C@H](OC(C)=O)[C@@H]1C,Mycobacterium tuberculosis,microbial growth,H37RV,12.5 µg/mL,inhibition,97%
COC(=O)c1cc(-c2cccc(NC(=O)Nc3ccc(Cl)cc3Cl)c2)on1,Mycobacterium tuberculosis,microbial growth,ATCC27294 H37RV,7 days,MIC,0.5 µg/mL
Cc1csc2c(=O)n(O)c(=O)[nH]c12,Human betaherpesvirus 5,"viral replication, inhibitor",,"10 µM, 7 days",inhibition,33%
CCCCCCC#Cc1cncc(-c2nnc(SCc3ccc(Cl)cc3)n2C2CC2)c1,Mycobacterium tuberculosis,microbial growth,ERDMAN,,IC90,7.5 µM
O=C(NCc1ccc(F)cc1)c1nc(Cl)c2cccnc2c1O,Human betaherpesvirus 5,"viral replication, inhibitor",HFF,,EC50,8.3 µM
O=c1[nH]c2sc(-c3ccc(F)cc3)cc2c(=O)n1O,Human betaherpesvirus 5,"viral replication, inhibitor",,"10 µM, 7 days",inhibition,-12%
Nc1ncnc2c([C@@H]3N[C@H](CO)[C@@H](O)[C@H]3O)c[nH]c12,human respiratory syncytial virus,"viral replication, inhibitor",MA104,88.8 µM,inhibition,94.2%
Cc1c(C(=O)O)sc2[nH]c(=O)n(O)c(=O)c12,Human betaherpesvirus 5,"viral replication, inhibitor",,"10 µM, 7 days",inhibition,11%
CCOC(=O)C1=C(N)N(c2ccc(C(=O)OCC)cc2)C(O)=C(C#N)C12C(=O)Nc1ccccc12 (centres unmarked),HepG2,"cell growth or viability, MTT",,"100 µM, 24 h",viability,7.8%
CCCCCCC#Cc1cncc(-c2nnc(SCc3ccc([N+](=O)[O-])o3)n2C2CC2)c1,Mycobacterium tuberculosis,microbial growth,ERDMAN,,IC90,0.13 µM
O=c1[nH]c2cc(-c3ccc(Cl)cc3)ccc2c(=O)n1O,Human betaherpesvirus 5,"viral replication, inhibitor",,"10 µM, 7 days",inhibition,102%
CCN1CC2(CCN(CCc3cc(F)ccc3F)CC2)O[C@H](C)C1=O,,thermal pain,rat,intraperitoneal,ED50,1.85 mg/kg
O=C(NCc1ccc(Cl)c(Cl)c1)c1nc(Cl)c2cccnc2c1O,Human betaherpesvirus 5,"viral replication, inhibitor",HFF,,EC50,9.7 µM
CCCCCCC#Cc1cncc(-c2nnc(SCc3ccc(Cl)cc3)n2C)c1,Mycobacterium tuberculosis,microbial growth,ERDMAN,,IC90,8.1 µM
